Results: ChEMBL document CHEMBL2346629, “Discovery and characterization of novel allosteric FAK inhibitors” (Eur J Med Chem, 2013)

Key:
[1] = molecular target: Serine/threonine-protein kinase Nek1 (Homo sapiens) (UniProt Q96PY6); assay: Inhibition of NEK1 (unknown origin) using [gamma-33P]ATP assessed as residual activity at 3 uM
[2] = molecular target: Serine/threonine-protein kinase MRCK beta (Homo sapiens) (UniProt Q9Y5S2); assay: Inhibition of MRCKB (unknown origin) using [gamma-33P]ATP assessed as residual activity at 3 uM
[3] = molecular target: Serine/threonine-protein kinase MARK1 (Homo sapiens) (UniProt Q9P0L2); assay: Inhibition of MARK1 (unknown origin) using [gamma-33P]ATP assessed as residual activity at 3 uM
Serine/threonine-protein kinase MARK1 (Homo sapiens), sequence (Q9P0L2 whole entry, looked up): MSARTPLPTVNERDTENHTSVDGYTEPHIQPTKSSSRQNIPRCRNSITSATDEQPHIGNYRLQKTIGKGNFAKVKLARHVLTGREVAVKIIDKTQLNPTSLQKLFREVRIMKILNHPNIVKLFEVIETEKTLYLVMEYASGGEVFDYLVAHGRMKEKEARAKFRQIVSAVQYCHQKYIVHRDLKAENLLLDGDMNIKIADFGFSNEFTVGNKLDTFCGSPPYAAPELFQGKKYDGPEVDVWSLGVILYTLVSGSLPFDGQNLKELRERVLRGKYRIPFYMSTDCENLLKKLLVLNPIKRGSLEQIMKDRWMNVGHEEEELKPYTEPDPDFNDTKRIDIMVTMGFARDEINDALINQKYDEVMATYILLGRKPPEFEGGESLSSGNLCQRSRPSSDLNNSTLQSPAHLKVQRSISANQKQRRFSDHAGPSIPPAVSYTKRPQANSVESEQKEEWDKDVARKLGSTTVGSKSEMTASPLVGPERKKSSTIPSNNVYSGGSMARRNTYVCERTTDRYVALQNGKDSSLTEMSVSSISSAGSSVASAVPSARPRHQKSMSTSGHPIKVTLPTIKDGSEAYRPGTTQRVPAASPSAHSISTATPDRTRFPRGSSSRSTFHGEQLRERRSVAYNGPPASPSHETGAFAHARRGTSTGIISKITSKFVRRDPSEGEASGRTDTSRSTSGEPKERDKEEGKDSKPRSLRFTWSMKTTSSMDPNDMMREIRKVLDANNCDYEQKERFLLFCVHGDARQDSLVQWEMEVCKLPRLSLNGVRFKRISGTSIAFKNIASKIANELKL
Method in brief: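 Contract radiometric panel screen of 288 kinases (261 wild-type, 27 mutant). Inhibition was read by [gamma-33P]ATP radioactivity incorporation.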

[4] = molecular target: CDK9/Cyclin K (Homo sapiens) (UniProt P50750+O75909); assay: Inhibition of CDK9/cyclin K (unknown origin) using [gamma-33P]ATP assessed as residual activity at 3 uM; format: protein-complex assay
Method in brief: (§1)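 Radiometric profiling across 288 kinases (261 wild-type, 27 mutant), run as an outsourced service. Inhibition read out as [gamma-33P]ATP incorporation into substrate.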

[5] = molecular target: CDK6/cyclin D1 (Homo sapiens) (UniProt P24385+Q00534); assay: Inhibition of CDK6/cyclin D1 (unknown origin) using [gamma-33P]ATP assessed as residual activity at 3 uM; format: protein-complex assay; method in brief: as §1
[6] = molecular target: CDK3/cyclin E (Homo sapiens) (UniProt P24864+O96020+Q00526); assay: Inhibition of CDK3/cyclinE (unknown origin) using [gamma-33P]ATP assessed as residual activity at 3 uM; format: protein-complex assay; method in brief: as §1
[7] = molecular target: Calcium/calmodulin-dependent protein kinase type 1D (Homo sapiens) (UniProt Q8IU85); assay: Inhibition of CAMK1d (unknown origin) using [gamma-33P]ATP assessed as residual activity at 3 uM; method in brief: as §1
Calcium/calmodulin-dependent protein kinase type 1D (Homo sapiens), sequence (Q8IU85 whole entry, looked up): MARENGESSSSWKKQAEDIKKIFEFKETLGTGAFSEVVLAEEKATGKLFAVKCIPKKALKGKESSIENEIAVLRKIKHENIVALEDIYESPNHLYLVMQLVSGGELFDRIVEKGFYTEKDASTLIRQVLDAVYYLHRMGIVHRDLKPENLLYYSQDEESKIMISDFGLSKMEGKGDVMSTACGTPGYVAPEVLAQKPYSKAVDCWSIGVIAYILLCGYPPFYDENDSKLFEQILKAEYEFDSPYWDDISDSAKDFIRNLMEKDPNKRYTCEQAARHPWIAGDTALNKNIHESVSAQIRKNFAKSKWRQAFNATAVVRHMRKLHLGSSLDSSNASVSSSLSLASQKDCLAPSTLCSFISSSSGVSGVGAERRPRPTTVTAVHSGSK

[8] = molecular target: Cytoplasmic tyrosine-protein kinase BMX (Homo sapiens) (UniProt P51813); assay: Inhibition of BMX (unknown origin) using [gamma-33P]ATP assessed as residual activity at 3 uM; method in brief: as §1
[9] = tested on: Serine/threonine-protein kinase Chk2 (Homo sapiens), O96017 [I157T]; assay: Inhibition of CHK2 I157T mutant (unknown origin) using [gamma-33P]ATP assessed as residual activity at 3 uM
[10] = molecular target: Tyrosine-protein kinase Lyn (Homo sapiens) (UniProt P07948); assay: Inhibition of LYN-B (unknown origin) using [gamma-33P]ATP assessed as residual activity at 3 uM
Method in brief: (§2)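 Radiometric kinase profiling service covering 288 kinases (261 wild-type, 27 mutant). Inhibition was read as incorporation from [γ-³³P]ATP.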

[11] = molecular target: Tyrosine-protein kinase Lck (Homo sapiens) (UniProt P06239); assay: Inhibition of LCK (unknown origin) using [gamma-33P]ATP assessed as residual activity at 3 uM; method in brief: as §2
[12] = molecular target: Aurora kinase C (Homo sapiens) (UniProt Q9UQB9); assay: Inhibition of Aurora C (unknown origin) using [gamma-33P]ATP assessed as residual activity at 3 uM; method in brief: as §1
Aurora kinase C (Homo sapiens), sequence (Q9UQB9 whole entry): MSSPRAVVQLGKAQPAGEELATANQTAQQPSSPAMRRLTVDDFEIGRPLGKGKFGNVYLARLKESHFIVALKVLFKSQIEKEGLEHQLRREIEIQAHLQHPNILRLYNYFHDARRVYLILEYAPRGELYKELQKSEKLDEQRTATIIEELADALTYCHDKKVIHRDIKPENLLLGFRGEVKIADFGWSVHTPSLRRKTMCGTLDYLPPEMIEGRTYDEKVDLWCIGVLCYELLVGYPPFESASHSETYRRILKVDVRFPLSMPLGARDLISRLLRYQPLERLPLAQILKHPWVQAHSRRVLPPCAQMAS

[13] = molecular target: Tyrosine-protein kinase ABL2 (Homo sapiens) (UniProt P42684); assay: Inhibition of ABL2 (unknown origin) using [gamma-33P]ATP assessed as residual activity at 3 uM; method in brief: as §1
[14] = molecular target: Interleukin-1 receptor-associated kinase 1 (Homo sapiens) (UniProt P51617); assay: Inhibition of IRAK1 (unknown origin) using [gamma-33P]ATP assessed as residual activity at 3 uM; method in brief: as §2
[15] = molecular target: Tyrosine-protein kinase Yes (Homo sapiens, UniProt P07947); assay: Inhibition of YES (unknown origin) using [gamma-33P]ATP assessed as residual activity at 3 uM
[16] = molecular target: Serine/threonine-protein kinase TAO2 (Homo sapiens) (UniProt Q9UL54); assay: Inhibition of TAOK2 (unknown origin) using [gamma-33P]ATP assessed as residual activity at 3 uM
Serine/threonine-protein kinase TAO2 (Homo sapiens), sequence (Q9UL54 whole entry): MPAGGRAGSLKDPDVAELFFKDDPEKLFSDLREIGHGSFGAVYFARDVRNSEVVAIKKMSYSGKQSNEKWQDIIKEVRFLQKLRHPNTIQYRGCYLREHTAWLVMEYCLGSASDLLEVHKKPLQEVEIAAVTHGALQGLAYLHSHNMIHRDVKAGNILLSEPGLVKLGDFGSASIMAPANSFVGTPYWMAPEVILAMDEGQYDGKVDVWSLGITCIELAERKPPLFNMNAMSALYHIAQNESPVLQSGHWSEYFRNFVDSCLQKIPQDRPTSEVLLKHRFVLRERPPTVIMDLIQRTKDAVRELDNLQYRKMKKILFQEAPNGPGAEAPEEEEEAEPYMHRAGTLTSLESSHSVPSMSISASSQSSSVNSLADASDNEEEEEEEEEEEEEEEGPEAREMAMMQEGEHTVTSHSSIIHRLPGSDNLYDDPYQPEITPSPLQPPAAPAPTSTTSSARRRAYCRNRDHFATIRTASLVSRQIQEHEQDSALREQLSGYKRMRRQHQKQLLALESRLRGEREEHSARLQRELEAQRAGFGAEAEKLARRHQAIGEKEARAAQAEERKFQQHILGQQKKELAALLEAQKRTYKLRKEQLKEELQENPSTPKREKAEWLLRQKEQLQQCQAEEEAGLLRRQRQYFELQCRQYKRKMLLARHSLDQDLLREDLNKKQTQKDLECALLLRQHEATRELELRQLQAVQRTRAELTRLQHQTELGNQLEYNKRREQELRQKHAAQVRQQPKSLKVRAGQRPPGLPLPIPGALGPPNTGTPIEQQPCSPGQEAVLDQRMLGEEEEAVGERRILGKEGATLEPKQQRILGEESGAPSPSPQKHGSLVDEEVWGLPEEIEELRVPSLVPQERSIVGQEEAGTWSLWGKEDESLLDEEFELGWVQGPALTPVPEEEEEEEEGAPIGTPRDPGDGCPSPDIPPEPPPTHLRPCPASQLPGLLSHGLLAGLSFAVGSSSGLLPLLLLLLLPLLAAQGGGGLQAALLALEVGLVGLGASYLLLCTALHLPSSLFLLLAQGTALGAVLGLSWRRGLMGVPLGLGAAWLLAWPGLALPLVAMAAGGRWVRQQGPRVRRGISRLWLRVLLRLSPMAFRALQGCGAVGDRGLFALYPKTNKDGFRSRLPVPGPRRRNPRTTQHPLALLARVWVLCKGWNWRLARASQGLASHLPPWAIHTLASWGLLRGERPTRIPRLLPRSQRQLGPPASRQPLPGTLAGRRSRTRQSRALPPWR

[17] = molecular target: Serine/threonine-protein kinase 33 (Homo sapiens) (UniProt Q9BYT3); assay: Inhibition of STK33 (unknown origin) using [gamma-33P]ATP assessed as residual activity at 3 uM
Serine/threonine-protein kinase 33 (Homo sapiens), sequence (Q9BYT3 whole entry, looked up): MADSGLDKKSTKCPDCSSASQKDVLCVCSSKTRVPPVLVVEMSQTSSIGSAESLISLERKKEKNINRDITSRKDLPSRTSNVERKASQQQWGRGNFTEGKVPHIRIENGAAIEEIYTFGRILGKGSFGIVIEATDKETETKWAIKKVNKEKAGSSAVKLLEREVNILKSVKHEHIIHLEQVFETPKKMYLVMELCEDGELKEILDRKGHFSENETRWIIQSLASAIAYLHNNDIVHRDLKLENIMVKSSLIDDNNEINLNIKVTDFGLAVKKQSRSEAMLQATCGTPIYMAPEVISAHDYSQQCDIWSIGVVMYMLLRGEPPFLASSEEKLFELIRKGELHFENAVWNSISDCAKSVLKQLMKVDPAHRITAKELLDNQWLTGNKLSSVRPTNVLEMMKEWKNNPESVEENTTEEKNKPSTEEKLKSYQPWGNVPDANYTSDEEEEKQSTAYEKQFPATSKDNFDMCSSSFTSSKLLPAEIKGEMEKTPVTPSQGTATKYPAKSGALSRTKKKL

[18] = molecular target: Ribosomal protein S6 kinase alpha-1 (Homo sapiens) (UniProt Q15418); assay: Inhibition of RSK1 (unknown origin) using [gamma-33P]ATP assessed as residual activity at 3 uM
[19] = molecular target: Rho-associated protein kinase 2 (Homo sapiens) (UniProt O75116); assay: Inhibition of ROCK2 (unknown origin) using [gamma-33P]ATP assessed as residual activity at 3 uM
[20] = molecular target: Inhibitor of nuclear factor kappa-B kinase subunit beta (Homo sapiens) (UniProt O14920); assay: Inhibition of IKKb (unknown origin) using [gamma-33P]ATP assessed as residual activity at 3 uM; method in brief: as §2
[21] = molecular target: G protein-coupled receptor kinase 6 (Homo sapiens) (UniProt P43250); assay: Inhibition of GRK6 (unknown origin) using [gamma-33P]ATP assessed as residual activity at 3 uM; method in brief: as §2
G protein-coupled receptor kinase 6 (Homo sapiens), sequence (P43250 whole entry, looked up): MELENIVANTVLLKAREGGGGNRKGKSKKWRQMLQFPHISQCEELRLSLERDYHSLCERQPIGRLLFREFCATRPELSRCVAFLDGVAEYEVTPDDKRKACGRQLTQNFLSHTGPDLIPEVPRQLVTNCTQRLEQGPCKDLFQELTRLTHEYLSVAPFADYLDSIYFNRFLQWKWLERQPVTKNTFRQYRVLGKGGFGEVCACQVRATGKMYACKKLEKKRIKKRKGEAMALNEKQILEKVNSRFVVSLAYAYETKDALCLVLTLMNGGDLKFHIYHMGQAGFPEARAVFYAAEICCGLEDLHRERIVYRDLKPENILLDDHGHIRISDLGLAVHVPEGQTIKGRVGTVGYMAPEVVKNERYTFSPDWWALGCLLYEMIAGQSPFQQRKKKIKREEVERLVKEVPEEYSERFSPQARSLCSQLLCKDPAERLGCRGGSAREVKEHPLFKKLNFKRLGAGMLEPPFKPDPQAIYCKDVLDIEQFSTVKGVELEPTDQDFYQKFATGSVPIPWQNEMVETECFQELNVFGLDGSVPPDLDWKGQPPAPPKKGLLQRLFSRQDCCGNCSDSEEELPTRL

[22] = molecular target: Beta-adrenergic receptor kinase 1 (Homo sapiens) (UniProt P25098); assay: Inhibition of GRK2 (unknown origin) using [gamma-33P]ATP assessed as residual activity at 3 uM; method in brief: as §2
[23] = molecular target: Tyrosine-protein kinase FRK (Homo sapiens) (UniProt P42685); assay: Inhibition of FRK (unknown origin) using [gamma-33P]ATP assessed as residual activity at 3 uM; method in brief: as §2
[24] = molecular target: Fibroblast growth factor receptor 3 (Homo sapiens) (UniProt P22607); assay: Inhibition of FGFR3 (unknown origin) using [gamma-33P]ATP assessed as residual activity at 3 uM
Method in brief: (§3)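 Reaction Biology HotSpot radiometric profiling panel of 288 kinases (261 wild-type, 27 mutant). Kinase activity was read out by incorporation of [γ-33P]ATP.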

[25] = molecular target: Protein kinase C zeta type (Homo sapiens) (UniProt Q05513); assay: Inhibition of PKCzeta (unknown origin) using [gamma-33P]ATP assessed as residual activity at 3 uM
[26] = molecular target: Protein kinase C iota type (Homo sapiens) (UniProt P41743); assay: Inhibition of PKCiota (unknown origin) using [gamma-33P]ATP assessed as residual activity at 3 uM
[27] = molecular target: Protein kinase C gamma type (Homo sapiens) (UniProt P05129); assay: Inhibition of PKCgamma (unknown origin) using [gamma-33P]ATP assessed as residual activity at 3 uM
[28] = molecular target: Protein kinase C beta type (Homo sapiens) (UniProt P05771); assay: Inhibition of PKCb2 (unknown origin) using [gamma-33P]ATP assessed as residual activity at 3 uM
Protein kinase C beta type (Homo sapiens), sequence (P05771 2-671 limits assumed): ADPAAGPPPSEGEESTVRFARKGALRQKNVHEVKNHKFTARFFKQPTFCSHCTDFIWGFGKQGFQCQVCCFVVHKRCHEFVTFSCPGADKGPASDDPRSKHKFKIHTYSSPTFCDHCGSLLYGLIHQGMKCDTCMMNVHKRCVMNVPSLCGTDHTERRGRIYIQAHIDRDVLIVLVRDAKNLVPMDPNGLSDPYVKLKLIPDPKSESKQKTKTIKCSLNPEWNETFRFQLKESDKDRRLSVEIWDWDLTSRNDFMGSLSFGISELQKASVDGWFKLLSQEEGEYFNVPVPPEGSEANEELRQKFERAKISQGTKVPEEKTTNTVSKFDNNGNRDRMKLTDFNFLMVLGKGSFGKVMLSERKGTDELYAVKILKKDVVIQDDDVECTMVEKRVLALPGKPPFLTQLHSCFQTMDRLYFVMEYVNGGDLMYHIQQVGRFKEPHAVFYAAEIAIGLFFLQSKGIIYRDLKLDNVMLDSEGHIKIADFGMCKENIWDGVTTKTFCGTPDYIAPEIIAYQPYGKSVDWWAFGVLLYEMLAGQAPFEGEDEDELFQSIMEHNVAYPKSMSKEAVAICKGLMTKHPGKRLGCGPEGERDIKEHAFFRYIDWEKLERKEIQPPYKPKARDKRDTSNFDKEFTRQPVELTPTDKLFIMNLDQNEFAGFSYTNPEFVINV

[29] = molecular target: Protein kinase C alpha type (Homo sapiens) (UniProt P17252); assay: Inhibition of PKCa (unknown origin) using [gamma-33P]ATP assessed as residual activity at 3 uM
[30] = molecular target: Dual specificity tyrosine-phosphorylation-regulated kinase 4 (Homo sapiens) (UniProt Q9NR20); assay: Inhibition of DYRK4 (unknown origin) using [gamma-33P]ATP assessed as residual activity at 3 uM; method in brief: as §3
Dual specificity tyrosine-phosphorylation-regulated kinase 4 (Homo sapiens), sequence (Q9NR20 whole entry): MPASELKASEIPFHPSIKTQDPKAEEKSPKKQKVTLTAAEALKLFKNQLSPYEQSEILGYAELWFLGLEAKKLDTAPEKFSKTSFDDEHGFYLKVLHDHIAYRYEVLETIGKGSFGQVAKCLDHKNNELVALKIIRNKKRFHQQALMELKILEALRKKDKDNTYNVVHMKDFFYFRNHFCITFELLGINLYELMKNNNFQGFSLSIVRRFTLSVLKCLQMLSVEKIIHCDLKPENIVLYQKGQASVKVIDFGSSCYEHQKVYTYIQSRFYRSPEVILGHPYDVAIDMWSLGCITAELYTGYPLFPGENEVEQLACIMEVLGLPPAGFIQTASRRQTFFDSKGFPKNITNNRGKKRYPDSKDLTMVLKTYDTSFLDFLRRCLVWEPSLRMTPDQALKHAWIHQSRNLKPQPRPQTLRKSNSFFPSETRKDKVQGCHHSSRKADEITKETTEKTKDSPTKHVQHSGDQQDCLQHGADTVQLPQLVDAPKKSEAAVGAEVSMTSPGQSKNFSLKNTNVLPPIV

[31] = molecular target: Death-associated protein kinase 1 (Homo sapiens) (UniProt P53355); assay: Inhibition of DAPK1 (unknown origin) using [gamma-33P]ATP assessed as residual activity at 3 uM; method in brief: as §3

CCc1ccc(-c2ccc3c(c2)-c2[nH]ncc2S(=O)(=O)N3C)cc1
Activity [1]: 87%
Activity [2]: 101%
Activity [3]: 94%
Activity [4]: 97%
Activity [5]: 96%
Activity [6]: 96%
Activity [7]: 85%
Activity [8]: 93%
Activity [9]: 61%
Activity [10]: 78%
Activity [11]: 87%
Activity [12]: 87%
Activity [13]: 90%
Activity [14]: 102%
Activity [15]: 29%
Activity [16]: 100%
Activity [17]: 94%
Activity [18]: 96%
Activity [19]: 94%
Activity [20]: 102%
Activity [21]: 97%
Activity [22]: 98%
Activity [23]: 80%
Activity [24]: 91%
Activity [25]: 98%
Activity [26]: 95%
Activity [27]: 96%
Activity [28]: 86%
Activity [29]: 86%
Activity [30]: 103%
Activity [31]: 94%
